# Active and inactive are the calls of the source. No cut-off for these calls is given here.
# Legend:
# HeLa [1] = test: Induction of apoptosis in human HeLa cells assessed as viable cells at 2 uM after 72 hrs by Annexin V-FITC/propidium iodide staining-based flow cytometric analysis (reference value: 87.6%); assay type: functional; details: read-out: Activity
# Mus musculus [2] = test: Toxicity in Balb/c nude mouse xenografted with human A2780 cells assessed as body weight at 20 mg/kg, ip measured immediately after first dose (reference value: 21.74 +/- 0.63 g); assay type: organism-based; details: in vivo
# HeLa [3] = test: Antiproliferative activity against human HeLa cells by MTT assay; assay type: functional, cell-based
# Outline: (§1)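 Growth inhibition rate calculated per compound. IC₅₀ derived by curve fitting.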
# HeLa [4] = test: Induction of apoptosis in human HeLa cells assessed as necrotic cells at 0.5 uM after 72 hrs by Annexin V-FITC/propidium iodide staining-based flow cytometric analysis (reference value: 0.5%); assay type: functional
# A2780 [5] = test: Antitumor activity against human A2780 cells xenografted in Balb/c nude mouse assessed as tumor growth inhibition at 20 mg/kg, ip administered every other day relative to control; assay type: functional; details: read-out: TGI
# HeLa [6] = test: Induction of apoptosis in human HeLa cells assessed as early apoptotic cells at 1 uM after 72 hrs by Annexin V-FITC/propidium iodide staining-based flow cytometric analysis (reference value: […]); assay type: functional
# HeLa [7] = test: Induction of cell cycle arrest in human HeLa cells assessed as increase in cyclin B1 expression levels at 1.25 to 20 uM after 24 hrs by Western blot analysis; assay type: functional, cell-based
# Outline: (§2)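 HeLa cells treated with compound or DMSO for 24 h and lysed; protein quantified by BCA. Run on 8-12% SDS-PAGE and blotted to PVDF. Blocked in 5% BSA/TBST for 1.5 h, primary antibody overnight at 4 °C, secondary 2 h at room temperature. Chemiluminescent detection.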
# MDA-MB-231 [8] = test: Antiproliferative activity against human MDA-MB-231 cells by MTT assay; assay type: functional, cell-based; outline: as §1
# HeLa [9] = test: Induction of apoptosis in human HeLa cells assessed as late apoptotic cells at 1 uM after 72 hrs by Annexin V-FITC/propidium iodide staining-based flow cytometric analysis (reference value: 3.3%); assay type: functional
# Sus scrofa = species on record: Sus scrofa; test: (§3) Inhibition of pig brain tubulin polymerization measured every 1 min for 20 mins by spectrophotometric analysis
# [10] = as §3; set-up: species or system Sus scrofa
# HeLa [11] = test: Induction of cell cycle arrest in human HeLa cells assessed as increase in phosphorylated histone H3 levels at 1.25 to 20 uM after 24 hrs by Western blot analysis; assay type: functional, cell-based; outline: as §2
# [12] = Cytotoxicity against HOSEC at 10 to 50 uM by MTT assay relative to control; details: human
# HUVEC [13] = test: Antiangiogenic activity against HUVEC assessed as capillary like tube formation at 1 uM after 12 hrs by matrigel-based microscopic analysis; assay type: functional, cell-based; details: Homo sapiens
# Outline: (§4)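 Matrigel pre-set in wells for 2 h at 37 °C, 5% CO₂. HUVECs (10⁴ per well) seeded in medium with compound or DMSO. Incubated 6-12 h, then capillary-like tube networks photographed under a microscope.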
# HeLa [14] = test: Induction of apoptosis in human HeLa cells assessed as early apoptotic cells at 0.5 uM after 72 hrs by Annexin V-FITC/propidium iodide staining-based flow cytometric analysis (reference value: […]); assay type: functional
# MDA-MB-231 [15] = test: Inhibition of colony formation of human MDA-MB-231 cells incubated for 48 hrs followed by subsequent incubation for 7 to 10 days in fresh medium by gentian violet staining-based colony formation assay; assay type: functional, cell-based
# Outline: (§5)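 MDA-MB-231 or A2780 cells seeded at 1000 per well and grown 48 h at 37 °C, 5% CO₂. Then exposed to compound or DMSO for 48 h, medium replaced, and grown a further 7-10 days. Colonies fixed with methanol for 20 min and stained with gentian violet for 30 min. Three independent runs.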
# HCT-116 = test: Antiproliferative activity against human HCT116 cells by MTT assay; assay type: functional, cell-based; outline: as §1
# HeLa [16] = test: Induction of apoptosis in human HeLa cells assessed as early apoptotic cells at 2 uM after 72 hrs by Annexin V-FITC/propidium iodide staining-based flow cytometric analysis (reference value: […]); assay type: functional
# MDA-MB-231 [17] = test: Inhibition of colony formation of human MDA-MB-231 cells at 800 nM incubated for 48 hrs followed by subsequent incubation for 7 to 10 days in fresh medium by gentian violet staining-based colony formation assay; assay type: functional, cell-based; outline: as §5
# HeLa [18] = test: Induction of apoptosis in human HeLa cells assessed as late apoptotic cells at 2 uM after 72 hrs by Annexin V-FITC/propidium iodide staining-based flow cytometric analysis (reference value: 3.3%); assay type: functional
# HUVEC [19] = test: Antiangiogenic activity against HUVEC assessed as capillary like tube formation at 2 uM after 6 to 12 hrs by matrigel-based microscopic analysis; assay type: functional, cell-based; details: Homo sapiens; outline: as §4
# HeLa [20] = test: Induction of apoptosis in human HeLa cells assessed as increase in p53 protein levels after 24 hrs Western blot analysis
# HeLa [21] = test: Induction of apoptosis in human HeLa cells assessed as necrotic cells at 1 uM after 72 hrs by Annexin V-FITC/propidium iodide staining-based flow cytometric analysis (reference value: 0.5%); assay type: functional
# Mus musculus [22] = test: Toxicity in Balb/c nude mouse xenografted with human A2780 cells assessed as body weight at 20 mg/kg, ip administered every other day measured at end of study (reference value: 22.35 +/- 0.74 g); assay type: organism-based; details: in vivo
# HeLa [23] = test: Induction of apoptosis in human HeLa cells assessed as increase in cleaved PARP1 protein levels after 24 hrs Western blot analysis
# HeLa [24] = test: Induction of apoptosis in human HeLa cells assessed as late apoptotic cells at 0.5 uM after 72 hrs by Annexin V-FITC/propidium iodide staining-based flow cytometric analysis (reference value: 3.3%); assay type: functional
# HeLa [25] = test: Cell cycle arrest in human HeLa cells assessed as accumulation of cells at G2/M phase after 24 hrs by propidium iodide staining-based flow cytometric analysis; assay type: functional
# Outline: (§6)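 HeLa cells treated with compound or DMSO, washed in PBS and fixed in 75% ethanol at -20 °C overnight. Stained with propidium iodide containing 0.1% RNase for 15 min in the dark at room temperature. DNA content read by flow cytometry to give cell-cycle phase distribution.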
# HeLa [26] = test: Induction of apoptosis in human HeLa cells assessed as necrotic cells at 2 uM after 72 hrs by Annexin V-FITC/propidium iodide staining-based flow cytometric analysis (reference value: 0.5%); assay type: functional
# A2780 [27] = test: Inhibition of colony formation of human A2780 cells incubated for 48 hrs followed by subsequent incubation for 7 to 10 days in fresh medium by gentian violet staining-based colony formation assay; assay type: functional, cell-based; outline: as §5
# A2780 [28] = test: Antiproliferative activity against human A2780 cells by MTT assay; assay type: functional, cell-based; outline: as §1
# HeLa [29] = test: Induction of apoptosis in human HeLa cells after 72 hrs by Annexin V-FITC/propidium iodide staining-based flow cytometric analysis; assay type: functional, cell-based
# HeLa [30] = test: Induction of apoptosis in human HeLa cells assessed as viable cells at 1 uM after 72 hrs by Annexin V-FITC/propidium iodide staining-based flow cytometric analysis (reference value: 87.6%); assay type: functional; details: read-out: Activity
# HeLa [31] = test: Cell cycle arrest in human HeLa cells assessed as accumulation of cells at G2/M phase at 2 uM after 12 hrs by propidium iodide staining-based flow cytometric analysis (reference value: 17.6%); assay type: functional; outline: as §6
# HeLa [32] = test: Induction of apoptosis in human HeLa cells assessed as viable cells at 0.5 uM after 72 hrs by Annexin V-FITC/propidium iodide staining-based flow cytometric analysis (reference value: 87.6%); assay type: functional; details: read-out: Activity
structure (smiles),measurement,setting,value
COc1ccc(N2C(=O)N(C)C(=O)C2c2cc(OC)c(OC)c(OC)c2)cc1N (centres undefined),viability at 2 µM,HeLa [1],27.3%
same,Activity,Mus musculus [2],21.62 g
same,IC50,HeLa [3],251 nM
same,Activity,HeLa [4],0.8%
same,inhibition in vivo at 20 mg/kg,A2780 [5],46.9%
same,Activity,HeLa [6],47.8%
same,Activity,HeLa [7],Active
same,IC50,MDA-MB-231 [8],279 nM
same,Activity,HeLa [9],8.7%
same,inhibition,Sus scrofa,Dose-dependent effect
same,IC50,[10],16200 nM
same,Activity,HeLa [11],Active
same,Activity,[12],≤ 33%
same,Activity,HUVEC [13],Active
same,Activity,HeLa [14],25.3%
same,inhibition,MDA-MB-231 [15],Dose-dependent effect
same,IC50,HCT-116,265 nM
same,Activity,HeLa [16],53%
same,inhibition,MDA-MB-231 [17],Active
same,Activity,HeLa [18],17.5%
same,Activity,HUVEC [19],Active
same,Activity,HeLa [20],Dose-dependent effect
same,Activity,HeLa [21],0.3%
same,Activity,Mus musculus [22],22.05 g
same,Activity,HeLa [23],Dose-dependent effect
same,Activity,HeLa [24],6.1%
same,Activity,HeLa [25],Dose-dependent effect
same,Activity,HeLa [26],2.2%
same,inhibition,A2780 [27],Dose-dependent effect
same,IC50,A2780 [28],186 nM
same,Activity,HeLa [29],Dose-dependent effect
same,viability at 1 µM,HeLa [30],43.2%
same,Activity,HeLa [31],91.4%
same,viability at 0.5 µM,HeLa [32],67.8%
COc1cc(C2C(=O)NC(=O)N2c2ccc3ncccc3c2)cc(OC)c1OC (centres undefined),IC50,HeLa [3],> 50000 nM
same,IC50,A2780 [28],> 50000 nM
COc1ccc(/C=C\c2cc(OC)c(OC)c(OC)c2)cc1O [COMBRETASTATIN A4],IC50,HeLa [3],7 nM
same,IC50,MDA-MB-231 [8],2 nM
same,IC50,[10],6600 nM
same,IC50,A2780 [28],5 nM
COc1ccc(N2C(=S)NC(=O)C2c2cc(OC)c(OC)c(OC)c2)cc1O (centres undefined),IC50,HeLa [3],> 50000 nM
same,IC50,A2780 [28],> 50000 nM
COc1cc(C2C(=O)NC(=O)N2c2cccc(O)c2)cc(OC)c1OC (centres undefined),IC50,HeLa [3],> 50000 nM
same,IC50,A2780 [28],> 50000 nM
COc1cc(C2C(=O)NC(=O)N2c2ccc(C)c(C)c2)cc(OC)c1OC (centres undefined),IC50,HeLa [3],620 nM
same,IC50,MDA-MB-231 [8],835 nM
same,IC50,HCT-116,475 nM
same,IC50,A2780 [28],627 nM
COc1ccc(C2C(=O)NC(=O)N2c2cc(OC)c(OC)c(OC)c2)cc1O (centres undefined),IC50,HeLa [3],> 50000 nM
same,IC50,A2780 [28],> 50000 nM
COc1cc(C2C(=O)N(C)C(=O)N2c2ccc(C)c(C)c2)cc(OC)c1OC (centres undefined),IC50,HeLa [3],363 nM
same,IC50,MDA-MB-231 [8],493 nM
same,IC50,HCT-116,307 nM
same,IC50,A2780 [28],533 nM
COc1ccc(N2C(=O)NC(=O)C2c2cc(OC)c(OC)c(OC)c2)cc1OS(=O)(=O)F (centres undefined),IC50,HeLa [3],6760 nM
same,IC50,A2780 [28],4520 nM
COc1cc(C2C(=O)NC(=O)N2c2ccccc2)cc(OC)c1OC (centres undefined),IC50,HeLa [3],> 50000 nM
same,IC50,A2780 [28],> 50000 nM
COc1cc(C2C(=O)NC(=O)N2c2cc(OC)c(OC)c(OC)c2)cc(OC)c1OC (centres undefined),IC50,HeLa [3],> 50000 nM
same,IC50,A2780 [28],> 50000 nM
COc1ccc(N2C(=S)NC(=O)C2c2cc(OC)c(OC)c(OC)c2)cc1 (centres undefined),IC50,HeLa [3],> 50000 nM
same,IC50,A2780 [28],> 50000 nM
COc1cc(C2C(=O)N(C)C(=O)N2c2ccc(C)c(N)c2)cc(OC)c1OC (centres undefined),IC50,HeLa [3],631 nM
same,IC50,MDA-MB-231 [8],1190 nM
same,IC50,HCT-116,681 nM
same,IC50,A2780 [28],679 nM
COc1ccc(N2C(=O)N(C)C(=O)C2c2cc(OC)c(OC)c(OC)c2)cc1F (centres undefined),IC50,HeLa [3],516 nM
same,IC50,MDA-MB-231 [8],452 nM
same,IC50,HCT-116,527 nM
same,IC50,A2780 [28],555 nM
COc1ccc(N2C(=O)N(CCO)C(=O)C2c2cc(OC)c(OC)c(OC)c2)cc1N (centres undefined),IC50,HeLa [3],3600 nM
same,IC50,A2780 [28],6620 nM
CCN1C(=O)C(c2cc(OC)c(OC)c(OC)c2)N(c2ccc(OC)c(N)c2)C1=O (centres undefined),IC50,HeLa [3],3300 nM
same,IC50,A2780 [28],1910 nM
